Consider 3 compounds from ChEMBL document CHEMBL2010769, “Synthesis and antiviral activity of 6-deoxycyclopropavir, a new prodrug of cyclopropavir” (Bioorg Med Chem, 2012).

The test system of assay [1] is Murid betaherpesvirus 1. The assay is described as follows: Antiviral activity against MCMV infected in SCID mouse assessed as log10 reduction in viral titer in lung at 10 mg/kg, po relative to control. The class given is functional.
The subject of assay [2] is Murid betaherpesvirus 1. The assay is described as follows: Antiviral activity against MCMV infected in SCID mouse assessed as log10 reduction in viral titer in spleen at 10 mg/kg, po relative to control. The assay is classed as functional.
Assay [3] has as its system Murid betaherpesvirus 1. The assay is described as follows: Antiviral activity against MCMV infected in SCID mouse assessed as log10 reduction in viral titer in kidney at 10 mg/kg, po relative to control. The assay is classed as functional.
The subject of assay [4] is Murid betaherpesvirus 1. The assay is described as follows: Antiviral activity against MCMV infected in SCID mouse assessed as log10 reduction in viral titer in liver at 10 mg/kg, po relative to control. The class given is functional.
The test system of assay [5] is Human betaherpesvirus 5. The assay is described as follows: Antiviral activity against HCMV Toledo infected in human thymus/liver tissue xenografted in SCID mouse assessed as decrease in viral infection at 20 mg/kg, po qd for 28 days by RT-PCR analysis (reference value: 92%). The class given is functional, strain Toledo. On the set-up: scale not given: the % may be the effect or the level left. For orientation: In xenograft studies the graft and the host belong to different species.

Assay [6] relates to Human betaherpesvirus 5. The assay is described as follows: Antiviral activity against HCMV Toledo infected in human thymus/liver tissue xenografted in SCID mouse assessed as mean log10 genome equivalents/animal at 20 mg/kg, po qd for 28 days by RT-PCR analysis (reference value: 3.73 +/- 0.784). The assay is classed as functional, strain Toledo.
Assay [7] deals with Human betaherpesvirus 5. The assay is described as follows: Antiviral activity against HCMV Toledo infected in human thymus/liver tissue xenografted in SCID mouse assessed as decrease in viral infection at 20 mg/kg, po qd for 14 days by RT-PCR analysis (reference value: 92%). The assay is classed as functional, strain Toledo. On the set-up: scale not given: the % may be the effect or the level left.

The subject of assay [8] is Human betaherpesvirus 5. The assay is described as follows: Antiviral activity against HCMV Toledo infected in human thymus/liver tissue xenografted in SCID mouse assessed as mean log10 genome equivalents/animal at 20 mg/kg, po qd for 28 days measured on day 35 by RT-PCR analysis (reference value: 3.28 +/- 1.422). The class given is functional, strain Toledo.
The subject of assay [9] is Human betaherpesvirus 5. The assay is described as follows: Antiviral activity against HCMV Toledo infected in human thymus/liver tissue xenografted in SCID mouse assessed as mean log10 genome equivalents/animal at 20 mg/kg, po qd for 21 days by RT-PCR analysis (reference value: 3.82 +/- 1.24). The assay is classed as functional, strain Toledo.
Assay [10] concerns Human betaherpesvirus 5. The assay is described as follows: Antiviral activity against HCMV Toledo infected in human thymus/liver tissue xenografted in SCID mouse assessed as decrease in viral infection at 20 mg/kg, po qd for 28 days measured on day 35 by RT-PCR analysis (reference value: 67%). The assay is classed as functional, strain Toledo. Details: scale not given: the % may be the effect or the level left.

In assay [11] the test system is Human betaherpesvirus 5. The assay is described as follows: Antiviral activity against HCMV Toledo infected in human thymus/liver tissue xenografted in SCID mouse assessed as mean log10 genome equivalents/animal at 20 mg/kg, po qd for 14 days by RT-PCR analysis (reference value: 3.50 +/- 0.878). The class given is functional, strain Toledo.
For assay [12], the system named is Human betaherpesvirus 5. The assay is described as follows: Antiviral activity against HCMV Toledo infected in human thymus/liver tissue xenografted in SCID mouse assessed as decrease in viral infection at 20 mg/kg, po qd for 21 days by RT-PCR analysis (reference value: 92%). The class given is functional, strain Toledo. Details: scale not given: the % may be the effect or the level left.

Assay [13] relates to Murid betaherpesvirus 1. The assay is described as follows: Antiviral activity against MCMV infected in BALB/c mouse assessed as decrease in virus-induced mean day of death at 50 mg/kg, po qd for 5 days administered 24 hrs after viral infection (reference value: 4.9 +/- 0.7 days). The assay is classed as functional.
For assay [14], the system named is Murid betaherpesvirus 1. The assay is described as follows: Antiviral activity against MCMV infected in BALB/c mouse assessed as decrease in virus-induced mortality at 16.7 mg/kg, po qd for 5 days administered 24 hrs after viral infection (reference value: 67%). The assay is classed as functional. Details: scale not given: the % may be the effect or the level left. In outline: (§1)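 Female BALB/c mice (3 weeks, 15/group) were inoculated ip with MCMV Smith at about LD90. Oral dosing of 0.2 mL in 0.4% CMC ran once daily for 5 days, starting 24 or 48 h post-inoculation. Mice were observed daily for 21 days. Mortality was compared with CMC placebo by Fisher's exact test.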

Assay [15] relates to Murid betaherpesvirus 1. The assay is described as follows: Antiviral activity against MCMV infected in BALB/c mouse assessed as decrease in virus-induced mortality at 5.6 mg/kg, po qd for 5 days administered 24 hrs after viral infection (reference value: 67%). The assay is classed as functional. On the set-up: scale not given: the % may be the effect or the level left. In outline: as §1

Assay [16] has as its system Murid betaherpesvirus 1. The assay is described as follows: Antiviral activity against MCMV infected in BALB/c mouse assessed as decrease in virus-induced mean day of death at 16.7 mg/kg, po qd for 5 days administered 24 hrs after viral infection (reference value: 4.9 +/- 0.7 days). The class given is functional.
The subject of assay [17] is Murid betaherpesvirus 1. The assay is described as follows: Antiviral activity against MCMV infected in BALB/c mouse assessed as decrease in virus-induced mortality at 5.6 mg/kg, po qd for 5 days administered 48 hrs after viral infection (reference value: 100%). The assay is classed as functional. Details: scale not given: the % may be the effect or the level left. A digest of the protocol:
as §1

For assay [18], the system named is Murid betaherpesvirus 1. The assay is described as follows: Antiviral activity against MCMV infected in BALB/c mouse assessed as decrease in virus-induced mortality at 16.7 mg/kg, po qd for 5 days administered 48 hrs after viral infection (reference value: 100%). The assay is classed as functional. Details: scale not given: the % may be the effect or the level left. A digest of the protocol: as §1

Assay [19] deals with Murid betaherpesvirus 1. The assay is described as follows: Antiviral activity against MCMV infected in BALB/c mouse assessed as decrease in virus-induced mortality at 50 mg/kg, po qd for 5 days administered 24 hrs after viral infection (reference value: 67%). The class given is functional. On the set-up: scale not given: the % may be the effect or the level left. In outline:
as §1

The subject of assay [20] is Murid betaherpesvirus 1. The assay is described as follows: Antiviral activity against MCMV infected in BALB/c mouse assessed as decrease in virus-induced mortality at 50 mg/kg, po qd for 5 days administered 48 hrs after viral infection (reference value: 100%). The class given is functional. Details: scale not given: the % may be the effect or the level left. In outline:
as §1

Assay [21] relates to Murid betaherpesvirus 1. The assay is described as follows: Antiviral activity against MCMV infected in BALB/c mouse assessed as decrease in virus-induced mean day of death at 5.6 mg/kg, po qd for 5 days administered 24 hrs after viral infection (reference value: 4.9 +/- 0.7 days). The class given is functional.
Assay [22] has as its system Murid betaherpesvirus 1. The assay is described as follows: Antiviral activity against MCMV infected in BALB/c mouse assessed as decrease in virus-induced mean day of death at 50 mg/kg, po qd for 5 days administered 48 hrs after viral infection (reference value: 5.1 +/- 0.9 days). The class given is functional.
The subject of assay [23] is Murid betaherpesvirus 1. The assay is described as follows: Antiviral activity against MCMV infected in BALB/c mouse assessed as decrease in virus-induced mean day of death at 16.7 mg/kg, po qd for 5 days administered 48 hrs after viral infection (reference value: 5.1 +/- 0.9 days). The assay is classed as functional.
Assay [24] deals with Murid betaherpesvirus 1. The assay is described as follows: Antiviral activity against MCMV infected in BALB/c mouse assessed as decrease in virus-induced mean day of death at 5.6 mg/kg, po qd for 5 days administered 48 hrs after viral infection (reference value: 5.1 +/- 0.9 days). The class given is functional.

Structures are written as SMILES.

For `Nc1nc2c(ncn2/C=C2/CC2(CO)CO)c(=O)[nH]1` [FILOCICLOVIR], the FC with Murid betaherpesvirus 1 [1], in the assay with Murid betaherpesvirus 1 [2], in the assay on Murid betaherpesvirus 1 [3] and with Murid betaherpesvirus 1 [4] was 2 throughout.

Consider `Nc1ccn(C[C@@H](CO)OCP(=O)(O)O)c(=O)n1.O.O` [CIDOFOVIR], for which the Activity with Human betaherpesvirus 5 [5] was determined as 50%; in the assay with Human betaherpesvirus 5 [6], 2.08; in the assay with Human betaherpesvirus 5 [7] it was 82%; in the assay on Human betaherpesvirus 5 [8], 1.59; in the assay on Human betaherpesvirus 5 [9], 2.83; in the assay on Human betaherpesvirus 5 [10] it was 0%. For the same compound, the figures for the Activity in the assay on Human betaherpesvirus 5 [11] and in the assay on Human betaherpesvirus 5 [12] were 2.47 and 100%, respectively.

As for `Nc1nc2c(ncn2COC(CO)CO)c(=O)[nH]1` [GANCICLOVIR], the Activity was found to be 6 days in the assay on Murid betaherpesvirus 1 [13]; 20% with Murid betaherpesvirus 1 [14]; 87% with Murid betaherpesvirus 1 [15]; 6.3 days in the assay with Murid betaherpesvirus 1 [16]; 93% in the assay with Murid betaherpesvirus 1 [17]; 53% in the assay with Murid betaherpesvirus 1 [18]. The Activity in the assay with Murid betaherpesvirus 1 [19] was 7%; with Murid betaherpesvirus 1 [20], 20%; in the assay with Murid betaherpesvirus 1 [21], 6.8 days; with Murid betaherpesvirus 1 [22] it was 5.7 days; in the assay with Murid betaherpesvirus 1 [23], 7.3 days; in the assay on Murid betaherpesvirus 1 [24], 6.4 days.
